Test results as given in ChEMBL document CHEMBL4402525, “Potential Tools for Eradicating HIV Reservoirs in the Brain: Development of Trojan Horse Prodrugs for the Inhibition of P-Glycoprotein with Anti-HIV-1 Activity” (J Med Chem, 2020).
Active and inactive are the calls of the source. No cut-off for these calls is given here.

Assays:
[1] = system: Human immunodeficiency virus 1; assay: Antiviral activity against HIV1 LAI infected in human 12D7 cells overexpressing p-gp assessed as reduction in P24 level at 1:1 ratio of test compound to abacavir incubated for 3 days followed by followed by replacement of fresh medium containing compound and measured after 3 days by ELISA; format: functional, organism-based; conditions: M:B_Lai
How it was run: (§1)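 12D7 CD4+ T cells in log phase, resuspended at 1 million/mL, infected 4 h with 500 TCID50 HIV-1 LAI, washed three times, plated at 75 000 cells/mL; compound added at 0.05% DMSO in RPMI 1640 with 10% FBS, L-glutamine and penicillin/streptomycin; medium with same compound level renewed day 3; day-6 supernatant p24 (gag) quantified by ELISA; duplicate runs.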

[2] = system: Human immunodeficiency virus 1; assay: Antiviral activity against HIV1 LAI infected in human 12D7 cells overexpressing p-gp assessed as reduction in P24 level at 0.08 to 1.25 uM incubated for 3 days followed by replacement of fresh medium containing compound and measured after 3 days by ELISA; format: functional, organism-based; conditions: M:B_Lai; how it was run: as §1
[3] = Stability of compound in RPMI medium at 100 uM after 3 days by UPLC-MS analysis; format: physicochemical; conditions: read-out: Stability
How it was run: (§2)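 Heterodimer at 100 μM was held at 37 °C in 12D7 cell medium with 1% DMSO. The medium was RPMI 1640 with penicillin/streptomycin, 5 mM L-glutamine and 10% FBS. Every 24 h an aliquot was quenched 1:1 with ice-cold acetonitrile containing 1.0 mM 4-methoxybenzyl alcohol, then centrifuged. Supernatant was run on C8 RP-HPLC (0.05% TFA, 15–75% acetonitrile over 30 min, UV 254 nm), in duplicate.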

[4] = Produrg conversion in pH 7.4 PBS/30% methanol assessed as GSH-mediated darunavir formation by measuring half life at 4 uM in presence of 10 mM GSH by UPLC-MS analysis; format: ADME; conditions: pH 7.4, 4 µM
How it was run: (§3)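 Heterodimer at 4 μM was incubated at 37 °C with 250 mM DTT or 10 mM GSH. The solvent was degassed 30% methanol/PBS (pH ~ 7.4) containing 5 μM quinine as internal standard. Reductant-triggered release of the monomeric drugs was followed over time and given as t1/2.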

[5] = Produrg conversion in pH 7.4 PBS/30% methanol assessed as DTT-mediated abacavir formation by measuring half life at 4 uM in presence of 250 mM DTT by UPLC-MS analysis; format: ADME; conditions: buffer, pH 7.4, 4 µM; how it was run: as §3
[6] = Produrg conversion in pH 7.4 PBS/30% methanol assessed as GSH-mediated abacavir formation by measuring half life at 4 uM in presence of 10 mM GSH by UPLC-MS analysis; format: ADME; conditions: pH 7.4, 4 µM; how it was run: as §3
[7] = Stability of compound in PBS after 3 days by UPLC-MS analysis; format: physicochemical; conditions: read-out: Stability
[8] = Produrg conversion in pH 7.4 PBS/30% methanol assessed as DTT-mediated darunavir formation by measuring half life at 4 uM in presence of 250 mM DTT by UPLC-MS analysis; format: ADME; conditions: buffer, pH 7.4, 4 µM; how it was run: as §3
P-gp (ABCB1) [9] = target: T1, P-gp (ABCB1) (Homo sapiens, UniProt P08183); assay: Inhibition of P-gp in human 12D7-MDR cells up to 500 uM using calcein-AM as substrate after 30 mins by flow cytometric analysis relative to control; conditions: probe calcein-AM
T1 sequence (P08183 whole entry): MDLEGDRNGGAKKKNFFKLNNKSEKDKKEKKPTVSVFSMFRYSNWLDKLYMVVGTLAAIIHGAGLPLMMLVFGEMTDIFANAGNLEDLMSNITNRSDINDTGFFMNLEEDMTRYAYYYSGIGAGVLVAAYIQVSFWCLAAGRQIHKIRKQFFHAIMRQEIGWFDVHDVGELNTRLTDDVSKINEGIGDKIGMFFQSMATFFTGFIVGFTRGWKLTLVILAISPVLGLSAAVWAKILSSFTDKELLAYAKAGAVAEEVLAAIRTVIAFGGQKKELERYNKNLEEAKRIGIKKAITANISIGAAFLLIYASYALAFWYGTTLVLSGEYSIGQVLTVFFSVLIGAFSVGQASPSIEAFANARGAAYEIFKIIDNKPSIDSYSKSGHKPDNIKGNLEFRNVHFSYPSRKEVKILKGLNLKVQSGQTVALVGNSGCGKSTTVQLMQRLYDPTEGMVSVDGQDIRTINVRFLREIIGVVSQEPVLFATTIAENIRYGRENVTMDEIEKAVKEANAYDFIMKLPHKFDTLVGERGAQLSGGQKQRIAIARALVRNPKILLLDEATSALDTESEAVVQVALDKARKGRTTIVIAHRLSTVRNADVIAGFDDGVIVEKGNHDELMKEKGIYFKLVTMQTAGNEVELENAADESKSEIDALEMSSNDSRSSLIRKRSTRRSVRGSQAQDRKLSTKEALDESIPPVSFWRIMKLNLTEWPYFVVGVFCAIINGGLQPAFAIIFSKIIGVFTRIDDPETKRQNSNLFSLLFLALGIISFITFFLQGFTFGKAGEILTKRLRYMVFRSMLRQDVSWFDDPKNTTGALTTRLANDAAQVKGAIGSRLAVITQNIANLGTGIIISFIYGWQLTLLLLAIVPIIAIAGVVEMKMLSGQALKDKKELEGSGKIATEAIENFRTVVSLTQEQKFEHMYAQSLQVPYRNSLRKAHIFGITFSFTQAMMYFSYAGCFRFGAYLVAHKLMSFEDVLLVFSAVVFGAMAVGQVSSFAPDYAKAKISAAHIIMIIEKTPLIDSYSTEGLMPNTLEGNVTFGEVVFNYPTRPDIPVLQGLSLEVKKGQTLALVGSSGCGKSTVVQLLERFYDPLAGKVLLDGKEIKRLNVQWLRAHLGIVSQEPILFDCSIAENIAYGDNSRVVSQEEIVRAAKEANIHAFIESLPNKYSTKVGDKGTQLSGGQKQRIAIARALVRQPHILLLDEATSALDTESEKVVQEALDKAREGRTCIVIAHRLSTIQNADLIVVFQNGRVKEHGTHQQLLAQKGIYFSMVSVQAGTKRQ

P-gp (ABCB1) [10] = target: T1, P-gp (ABCB1); assay: Inhibition of P-gp in human 12D7-MDR cells up to 500 uM using NBD-Aba as substrate after 30 mins by flow cytometric analysis relative to control; conditions: probe NBD-Aba
[11] = Stability of compound in RPMI medium at 100 uM after 1 week by UPLC-MS analysis; format: physicochemical; conditions: read-out: Stability; how it was run: as §2
[12] = Stability of compound in PBS after 1 week by UPLC-MS analysis; format: physicochemical; conditions: read-out: Stability
[13] = Produrg conversion in pH 7.4 PBS/30% methanol assessed as DTT-mediated nelfinavir formation by measuring half life at 4 uM in presence of 250 mM DTT by UPLC-MS analysis; format: ADME; conditions: buffer, pH 7.4, 4 µM; how it was run: as §3
[14] = Produrg conversion in pH 7.4 PBS/30% methanol assessed as GSH-mediated nelfinavir formation by measuring half life at 4 uM in presence of 10 mM GSH by UPLC-MS analysis; format: ADME; conditions: pH 7.4, 4 µM; how it was run: as §3

SMILES	Activity [1]	Activity [2]	t1/2 [5]	t1/2 [6]	other results
CC(C)CN(C[C@@H](O)[C@H](Cc1ccccc1)NC(=O)O[C@H]1CO[C@H]2OCC[C@H]21)S(=O)(=O)c1ccc(N)cc1	Active	Active	–	–	–
CC(C)CN(C[C@@H](OC(=O)CCCSSCCCC(=O)OC[C@@H]1C=C[C@H](n2cnc3c(NC4CC4)nc(N)nc32)C1)[C@H](Cc1ccccc1)NC(=O)O[C@H]1CO[C@H]2OCC[C@H]21)S(=O)(=O)c1ccc(N)cc1	–	Active	34.5 h	21.6 h	remaining at 72 h, 100 µM [3]: > 95%; t1/2 [4]: 36.3 h; remaining at 72 h [7]: > 95%; t1/2 [8]: 21.3 h
Cc1c(O)cccc1C(=O)N[C@@H](CSc1ccccc1)[C@H](O)CN1C[C@H]2CCCC[C@H]2C[C@H]1C(=O)NC(C)(C)C	Active	Active	–	–	–
Nc1nc(NC2CC2)c2ncn([C@H]3C=C[C@@H](CO)C3)c2n1 [ABACAVIR]	–	Active	–	–	inhibition at 0.5 h (P-gp (ABCB1) [9]): < 10%; inhibition at 0.5 h (P-gp (ABCB1) [10]): < 10%
Cc1c(OC(=O)CCCSSCCCC(=O)OC[C@@H]2C=C[C@H](n3cnc4c(NC5CC5)nc(N)nc43)C2)cccc1C(=O)N[C@@H](CSc1ccccc1)[C@H](O)CN1C[C@H]2CCCC[C@H]2C[C@H]1C(=O)NC(C)(C)C	–	Active	31.8 h	29.4 h	remaining at 168 h, 100 µM [11]: > 95%; remaining at 168 h [12]: > 95%; t1/2 [13]: 1.2 h; t1/2 [14]: 10.3 h
